Data set [1] is described as follows: Terminal half life in human plasma at 120 mg administered as single dose. The class given is ADME, cell-free. The conditions noted are these: read-out: beta t1/2 (converted).
The next data set deals with L6. Briefly: Inhibition of cholesterol synthesis in rat L6 cells assessed as reduction of [14C]-cholesterol level using [14C]-acetic acid preincubated for 3 hrs before addition of [14C]-acetic acid by scintillation counting. The format is functional, cell-based. The gist of the method: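 Cholesterol synthesis inhibition measured in rat hepatocytes and rat myocyte cell line, giving IC50 for each. Mean ± SEM of n ≥ 2 independent determinations.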

The subject of data set [2] is Plasma. Briefly: fCmax in human plasma at 10 mg administered as single dose. The class given is ADME, cell-free. The gist of the method:
(§1)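 Phase 1 single ascending oral dose in healthy volunteers, with N per dose group. Total plasma Cmax and AUC(0-∞) were measured. Free-drug exposures were derived from these using plasma protein binding (human plasma fu measured at 0.5 μg/mL).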

Data set [3] deals with Plasma. In words: fCmax in human plasma at 3 mg administered as single dose. The format is ADME, cell-free. The gist of the method:
as §1

A short description of data set [4]: Cmax in human plasma at 160 mg administered as single dose. The format is ADME, organism-based. Details: dose 160 mg. In short, it runs like this: (§2)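 Phase 1 single ascending oral dose in healthy volunteers, about 5–6 subjects per dose. Total plasma drug Cmax and AUC(0-∞) were measured. Free-drug exposures were derived using plasma protein binding.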
Data set [5] relates to Homo sapiens. In words: Inhibition of HMG-CoA reductase in human assessed as decrease in AUC (0 to 72 hrs) of mevalonate level in plasma at 160 mg administered as single dose relative to control. The format is functional.
The test system of data set [6] is Homo sapiens. Briefly: Inhibition of HMG-CoA reductase in human assessed as decrease in AUC (0 to 72 hrs) of mevalonate level in plasma at 1 mg administered as single dose relative to control. The class given is functional.
In data set [7] the test system is Homo sapiens. In words: Inhibition of HMG-CoA reductase in human assessed as decrease in AUC (0 to 24 hrs) of mevalonate level in plasma at 80 mg administered as single dose relative to control. The format is functional.
The subject of data set [8] is Homo sapiens. Briefly: Inhibition of HMG-CoA reductase in human assessed as decrease in AUC (0 to 24 hrs) of mevalonate level in plasma at 1 mg administered as single dose relative to control. The format is functional.
In data set [9] the test system is Plasma. In words: fCmax in human plasma at 80 mg administered as single dose. The class given is ADME, cell-free. The gist of the method:
as §1

Data set [10] is described as follows: AUC (0 to infinity) in human plasma at 20 mg administered as single dose. The format is ADME, cell-free. Details: dose 20 mg, time infinity. The gist of the method: as §2

With `O=C([O-])C[C@H](O)C[C@H](O)CCn1c(-c2ccc(F)cc2)nc(C(=O)NCc2cccc(F)c2)c1C1CC1.[Na+]`, the half-life in [1] is 3.07 h. In the data set on L6, the 50% inhibitory concentration (IC50) (usually the concentration needed to halve the response being measured) worked out at 444 nM. The fCmax turned out to be 0.1 ng/mL in the data set with Plasma [2] and 0.016 ng/mL with Plasma [3].

On to `Cc1ccc(CNC(=O)c2nn(-c3ccc(F)cc3)c(CC[C@@H](O)C[C@@H](O)CC(=O)O)c2C(C)C)cc1`, for which, in [4], the concentration peaked (Cmax) at 6810 ng/mL. Also, the “inhibition (INH)” value is recorded as -24% with Homo sapiens [5], -8% with Homo sapiens [6], -65% in the data set on Homo sapiens [7] and -16% in the data set with Homo sapiens [8]. The same compound returned a fCmax in the data set with Plasma [9] of 228 ng/mL. For the same compound, in data set [10], the AUC(0-inf) – broadly, total exposure, with the tail of the curve extrapolated – is 1930 ng·h/mL.

The record behind these values is ChEMBL document CHEMBL1781963, “Discovery of novel hepatoselective HMG-CoA reductase inhibitors for treating hypercholesterolemia: a bench-to-bedside case study on tissue selective drug distribution” (Bioorg Med Chem Lett, 2011).
